Here are results for one compound from ChEMBL document CHEMBL1157608, “The discovery of 4-{1-[({2,5-dimethyl-4-[4-(trifluoromethyl)benzyl]-3-thienyl}carbonyl)amino]cyclopropyl}benzoic acid (MK-2894), a potent and selective prostaglandin E2 subtype 4 receptor antagonist” (J Med Chem, 2010).

Usually Ki stands for the dissociation constant of the complex between target and ligand, obtained from inhibition or displacement. For orientation: bioavailability means dose-corrected exposure relative to a reference, in per cent. Broadly, the half-life is the time needed for the level to fall by half in the phase considered. Usually Cmax stands for the peak of the concentration-time curve. Usually EC50 stands for the concentration at which the effect is half-maximal. Broadly, the ED50 is the midpoint of the dose-response relation. Usually IC50 stands for the concentration needed to halve the response being measured.

The target in one series is Prostacyclin receptor (Homo sapiens, UniProt P43119). The series is described as follows: Displacement of [3H]iloprost from human IP receptor expressed in HEK293-EBNA cells by scintillation counting. The class given is cell-based. In a few lines:
(§1)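 Radioligand binding on membranes from HEK 293(EBNA) clonal lines overexpressing each prostanoid receptor, using the respective 3H-prostaglandin or thromboxane ligand; EP4 binding also run with 10% human serum; Ki as means of at least three experiments (rEP2, rEP3 n = 1).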

Series [1] in a line: Oral bioavailability in cynomolgus monkey at 5 mg/kg. Format: ADME, organism-based, Macaca fascicularis. Conditions: in vivo. An outline of the steps:
(§2)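 Overnight-fasted animals dosed po in 0.5% methocel or iv in 60% PEG 200; plasma from serial blood samples stored at -10 °C, protein-precipitated with equal volume acetonitrile/0.1% formic acid, analysed by LC/MS/MS with internal standard against spiked blank-plasma standards; Cmax from po data, half-life from iv data.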

A short description of series [2]: Half life in Sprague-Dawley rat at 5 mg/kg, iv. The class given is ADME, organism-based. Set-up: dose 5 mg/kg, route intravenous. Conditions: in vivo. In a few lines: as §2
Series [3] is described as follows: Cmax bioavailability in cynomolgus monkey at 5 mg/kg, po. The class given is ADME, organism-based, Macaca fascicularis. On the set-up: dose 5 mg/kg, route oral. Conditions: in vivo. In a few lines: as §2
Series [4] has as its system Rattus norvegicus. As to the kind of experiment: Analgesic activity in po dosed Sprague-Dawley rat assessed as inhibition of carrageenan-induced mechanical hyperalgesia.
The target of series [5] is T1, Prostaglandin E2 receptor EP4 subtype (Homo sapiens, UniProt P35408). As to the kind of experiment: Antagonist activity at human EP4 receptor expressed in HEK293 cells assessed as inhibition of PGE2-induced cAMP accumulation by scintillation proximity assay in presence of 10% human serum. The class given is functional, cell-based. An outline of the steps: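 Functional EP4 assay in the same HEK 293(EBNA) clonal line overexpressing human EP4; inhibition of PGE2-induced cAMP accumulation, run in presence of 10% human serum to gauge serum protein binding; IC50 values are means of at least three experiments.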

Series [6] deals with T1, Prostaglandin E2 receptor EP4 subtype. The series is described as follows: Activity at EP4 receptor in human whole blood assessed as blockade of inhibition of TNF-alpha-induced IP10 release. The class given is functional, tissue-based. An outline of the steps: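 Human whole blood; TNF-alpha-stimulated IP-10 release, suppressed by the selective EP4 agonist L-902688 (used in place of PGE2); antagonism measured as reversal of that suppression; IC50.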

The next series deals with T2, Thromboxane A2 receptor (Homo sapiens, UniProt P21731).
T2 sequence (P21731 whole entry): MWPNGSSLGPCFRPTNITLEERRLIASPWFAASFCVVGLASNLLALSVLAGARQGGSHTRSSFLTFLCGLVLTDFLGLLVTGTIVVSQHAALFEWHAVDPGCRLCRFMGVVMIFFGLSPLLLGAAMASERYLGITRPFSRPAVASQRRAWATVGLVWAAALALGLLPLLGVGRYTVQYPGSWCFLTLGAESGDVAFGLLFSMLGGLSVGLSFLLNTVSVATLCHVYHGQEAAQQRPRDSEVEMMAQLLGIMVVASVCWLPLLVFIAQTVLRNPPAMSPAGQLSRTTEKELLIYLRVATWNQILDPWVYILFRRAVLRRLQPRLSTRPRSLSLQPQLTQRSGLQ
The series is described as follows: Displacement of [3H]SQ29548 from human TP receptor expressed in HEK293-EBNA cells by scintillation counting. Format: cell-based. An outline of the steps: as §1
(Displacement assays read how much labelled ligand stays bound in the presence of the test substance.)

Series [7] has as its target T1, Prostaglandin E2 receptor EP4 subtype. As to the kind of experiment: Antagonist activity at human EP4 receptor expressed in HEK293 cells assessed as inhibition of PGE2-induced cAMP accumulation by scintillation proximity assay. The class given is functional, cell-based. An outline of the steps:
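HEK 293 cells; inhibition of PGE2-induced cAMP accumulation measured, with and without 10% human serum; means of at least three experiments.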
Background: Cyclic AMP is a second messenger, typically raised through Gs and lowered through Gi signalling.

For series [8], the target named is Prostaglandin E2 receptor EP2 subtype (Homo sapiens, UniProt P43116). The series is described as follows: Displacement of [3H]PGE2 from human EP2 receptor expressed in HEK293-EBNA cells by scintillation counting. The class given is cell-based. An outline of the steps: as §1
Series [9] concerns the target T1, Prostaglandin E2 receptor EP4 subtype. As to the kind of experiment: Displacement of [3H]PGE2 from human EP4 receptor expressed in HEK293-EBNA cells by scintillation counting. Format: cell-based. In a few lines:
as §1

For series [10] the target is unchanged. The series is described as follows: Displacement of [3H]PGE2 from human EP4 receptor expressed in HEK293-EBNA cells by scintillation counting in presence of 10% human serum. The class given is cell-based. In a few lines: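 Radioligand binding on membranes from HEK 293(EBNA) clonal cells overexpressing human EP4, [3H]PGE2 as tracer, run with 10% human serum added to assess serum protein binding; Ki values are means of at least three experiments.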

Series [11] in a line: Oral bioavailability in Beagle dog at 5 mg/kg. As to conditions: in vivo. Format: ADME, organism-based, Canis lupus familiaris. In a few lines: as §2
Series [12] concerns the target T3, Prostaglandin E2 receptor EP3 subtype (Homo sapiens, UniProt P43115).
T3 sequence (P43115 whole entry): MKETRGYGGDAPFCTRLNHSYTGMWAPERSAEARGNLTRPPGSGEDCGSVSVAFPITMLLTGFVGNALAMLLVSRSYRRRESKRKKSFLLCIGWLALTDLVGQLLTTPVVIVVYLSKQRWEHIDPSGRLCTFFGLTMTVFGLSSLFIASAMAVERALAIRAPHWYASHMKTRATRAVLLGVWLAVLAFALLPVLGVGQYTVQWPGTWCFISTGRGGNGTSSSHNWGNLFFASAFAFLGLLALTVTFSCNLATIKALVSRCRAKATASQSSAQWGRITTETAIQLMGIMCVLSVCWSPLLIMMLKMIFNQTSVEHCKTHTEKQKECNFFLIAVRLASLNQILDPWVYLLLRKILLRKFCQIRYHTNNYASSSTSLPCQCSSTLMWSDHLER
As to the kind of experiment: Displacement of [3H]PGE2 from human EP3 receptor expressed in HEK293-EBNA cells by scintillation counting. Format: cell-based. An outline of the steps: as §1

In series [13] the test system is Rattus norvegicus. As to the kind of experiment: Gastrointestinal toxicity in Sprague-Dawley rat assessed as urinary excretion of 51Cr-EDTA at 3 to 30 mg/kg/day, po once daily for 5 days. The class given is organism-based, Urine. Set-up: route oral. As to conditions: in vivo, 120 h. An outline of the steps:
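Male SD rats dosed orally once daily in 0.5% methocel (3, 10, 30 mg/kg for 5 days, or 5 mg/kg for 3 days); single oral 51Cr-EDTA given on day 4 or day 2 respectively; urinary 51Cr excretion as GI permeability index; n = 5/group treated, 4 vehicle; 1-way ANOVA/Dunnett's.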

Series [14] can be described thus: Half life in C57BL/6 mouse at 5 mg/kg, iv. On the set-up: dose 5 mg/kg, route intravenous. The class given is ADME, organism-based. As to conditions: in vivo. An outline of the steps: as §2
The nature of series [15]: Cmax in C57BL/6 mouse at 20 mg/kg, po. Format: ADME, organism-based. Set-up: dose 20 mg/kg, route oral. As to conditions: in vivo. In a few lines: as §2
Series [16] in a line: Oral bioavailability in Sprague-Dawley rat at 20 mg/kg. The class given is ADME, organism-based. Conditions: in vivo. In a few lines: as §2
Series [17] addresses T4, Prostaglandin E2 receptor EP1 subtype (Homo sapiens, UniProt P34995).
T4 sequence (P34995 whole entry): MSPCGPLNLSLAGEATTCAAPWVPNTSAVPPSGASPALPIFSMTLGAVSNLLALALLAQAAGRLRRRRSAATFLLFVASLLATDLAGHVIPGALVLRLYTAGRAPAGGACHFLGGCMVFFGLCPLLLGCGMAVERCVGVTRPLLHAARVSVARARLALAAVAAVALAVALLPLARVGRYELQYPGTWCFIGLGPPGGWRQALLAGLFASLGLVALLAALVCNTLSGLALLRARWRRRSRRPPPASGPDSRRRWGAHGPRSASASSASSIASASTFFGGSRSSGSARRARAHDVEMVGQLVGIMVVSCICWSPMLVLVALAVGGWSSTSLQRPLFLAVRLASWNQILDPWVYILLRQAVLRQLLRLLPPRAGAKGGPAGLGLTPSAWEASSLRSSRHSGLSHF
As to the kind of experiment: Displacement of [3H]PGE2 from human EP1 receptor expressed in HEK293-EBNA cells by scintillation counting. The class given is cell-based. An outline of the steps:
as §1

Series [18] in a line: Half life in Beagle dog at 1 mg/kg, iv. The class given is ADME, organism-based, Canis lupus familiaris. On the set-up: dose 1 mg/kg, route intravenous. As to conditions: in vivo. An outline of the steps:
as §2

T1 sequence (P35408 whole entry): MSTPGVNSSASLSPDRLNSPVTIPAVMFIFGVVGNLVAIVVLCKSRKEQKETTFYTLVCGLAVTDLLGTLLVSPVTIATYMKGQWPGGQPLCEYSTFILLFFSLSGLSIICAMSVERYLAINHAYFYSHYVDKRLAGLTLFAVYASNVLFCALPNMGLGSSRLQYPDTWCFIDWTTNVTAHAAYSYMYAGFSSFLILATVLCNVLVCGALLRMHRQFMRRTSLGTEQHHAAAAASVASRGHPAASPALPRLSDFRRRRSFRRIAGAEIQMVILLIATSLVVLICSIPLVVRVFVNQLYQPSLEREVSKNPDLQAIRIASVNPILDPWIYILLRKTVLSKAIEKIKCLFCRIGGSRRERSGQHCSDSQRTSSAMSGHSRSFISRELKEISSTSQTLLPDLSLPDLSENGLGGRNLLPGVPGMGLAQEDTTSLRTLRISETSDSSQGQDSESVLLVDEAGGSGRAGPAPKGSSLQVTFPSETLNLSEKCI
Chain of Prostacyclin receptor (P43119 whole entry): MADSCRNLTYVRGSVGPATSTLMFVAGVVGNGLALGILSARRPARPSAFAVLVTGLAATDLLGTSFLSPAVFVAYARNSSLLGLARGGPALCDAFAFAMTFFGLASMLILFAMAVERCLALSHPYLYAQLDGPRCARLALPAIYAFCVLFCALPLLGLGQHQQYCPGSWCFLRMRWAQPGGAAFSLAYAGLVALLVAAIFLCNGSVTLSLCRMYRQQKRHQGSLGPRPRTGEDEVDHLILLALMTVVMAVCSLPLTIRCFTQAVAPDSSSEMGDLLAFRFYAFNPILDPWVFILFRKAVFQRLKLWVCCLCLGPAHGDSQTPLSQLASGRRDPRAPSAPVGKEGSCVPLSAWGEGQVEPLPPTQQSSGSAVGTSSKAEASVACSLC
Chain of Prostaglandin E2 receptor EP2 subtype (P43116 whole entry): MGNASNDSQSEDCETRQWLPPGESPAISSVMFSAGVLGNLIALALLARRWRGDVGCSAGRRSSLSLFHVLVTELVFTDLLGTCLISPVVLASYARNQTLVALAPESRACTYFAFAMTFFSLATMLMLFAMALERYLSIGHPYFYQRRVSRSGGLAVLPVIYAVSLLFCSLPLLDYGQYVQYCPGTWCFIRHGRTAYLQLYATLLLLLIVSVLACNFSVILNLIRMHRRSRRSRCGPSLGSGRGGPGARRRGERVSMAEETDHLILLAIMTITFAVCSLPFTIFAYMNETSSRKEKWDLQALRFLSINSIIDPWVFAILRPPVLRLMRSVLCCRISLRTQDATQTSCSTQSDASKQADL

Take `Cc1sc(C)c(C(=O)NC2(c3ccc(C(=O)O)cc3)CC2)c1Cc1ccc(C(F)(F)F)cc1`: the Ki is greater than 22000 nM on Prostacyclin receptor; greater than 6800 nM at Thromboxane A2 receptor; 5900 nM in [8]; 0.56 nM in series [9]; 0.97 nM in series [10]; greater than 7900 nM in series [12]. In addition, in series [17], the Ki was greater than 5600 nM. The bioavailability came out at 18% in [1], 32% in series [11] and 29% in [16]. The half-life is 4.5 h in series [2], 15 h in series [14] and 8.8 h in series [18]. Moreover, the Cmax was 50 nM in [3] and 1400 nM in series [15]. In addition, the EC50 with Rattus norvegicus [4] came out at 250 nM. The median effective dose (ED50) with Rattus norvegicus [4] (po) is 0.36 mg/kg. For the same compound, the IC50 in series [5] worked out at 2.9 nM; in [6] it was 11 nM; in series [7], 2.5 nM. Further, the Activity entry in the series with Rattus norvegicus [13] is recorded as “Non-toxic”.
